Measurements gathered from unrelated publications.
Lines come from different studies, so protocols differ.

Structure (SMILES) | species | medium | route | dose | notes | Cmax
NCc1ccc(-c2nn(Cc3ccccc3)c3ccccc23)o1 | male CD-1 mouse | plasma | oral | 10 mg/kg | – | 0.395 µg/mL
Cc1ncsc1-c1ccc([C@H](C)NC(=O)[C@@H]2C[C@@H](O)CN2C(=O)[C@@H](NC(=O)CCCCCCCCC(=O)N2CCC(n3cc(-c4ccc5c(c4)CCN5C(=O)Cc4cccc(OC(F)(F)F)c4)c4c(N)ncnc43)CC2)C(C)(C)C)cc1 | male C57BL/6 mouse | plasma | intravenous | 1 mg/kg | – | 3.42 µg/mL
COC1=CC(c2ccc[nH]2)=N/C1=C\c1cc(Cc2ccc(OC(F)(F)F)cc2)c(C)[nH]1.Cl | male CD-1 mouse | plasma | oral | 40 mg/kg | single dose | 0.161 µg/mL
CN(C)C(=O)c1cc2cnc(Nc3ccc(-c4ccc5c(=O)cc(N6CCOCC6)oc5c4)cc3)nc2n1C1CCCC1 | BALB/c mouse | plasma | oral | 20 mg/kg | – | 1.44 µg/mL
OCc1ccc(-c2nn(Cc3ccccc3)c3ccccc23)o1 | male CD-1 mouse | plasma | oral | 10 mg/kg | – | 0.22 µg/mL
CC[C@H](C)[C@H](NC(=O)[C@H](CCC(=O)O)NC(=O)[C@H](CO)NC(=O)[C@@H](NC(=O)[C@@H](N)CO)C(C)C)C(=O)N[C@@H](CCC(N)=O)C(=O)N[C@@H](CC(C)C)C(=O)N[C@@H](CCSC)C(=O)N[C@@H](Cc1cnc[nH]1)C(=O)N[C@@H](CC(N)=O)C(=O)N[C@@H](CC(C)C)C(=O)NCC(=O)N[C@@H](CCCCN)C(=O)N[C@@H](Cc1cnc[nH]1)C(=O)N[C@@H](CC(C)C)C(=O)N[C@@H](CC(N)=O)C(=O)N[C@@H](CO)C(=O)N[C@@H](CCSC)C(=O)N[C@@H](CCC(=O)O)C(=O)N[C@@H](CCCNC(=N)N)C(=O)N[C@H](C(=O)N[C@@H](CCC(=O)O)C(=O)N[C@@H](Cc1c[nH]c2ccccc12)C(=O)N[C@@H](CC(C)C)C(=O)N[C@@H](CCCNC(=N)N)C(=O)N[C@@H](CCCCN)C(=O)N[C@@H](CCCCN)C(=O)N[C@@H](CC(C)C)C(=O)N[C@@H](CCC(N)=O)C(=O)N[C@@H](CC(=O)O)C(=O)N[C@H](C(=O)N[C@@H](Cc1cnc[nH]1)C(=O)N[C@@H](CC(N)=O)C(=O)N[C@@H](Cc1ccccc1)C(N)=O)C(C)C)C(C)C | female CD-1 mouse | serum | intravenous | 10 nmol/kg | – | 0.008 µM
COCC(=O)N1CCc2[nH]c3c(Cl)c(Cl)ccc3c2[C@@H]1C | C57BL/6 mouse | blood | oral | 20 mg/kg | – | 3.47 µM
Cc1nc2ccc(OCc3ccc(C(F)(F)F)cc3)cc2[nH]1 | male BALB/c mouse | plasma | intravenous | 1 mg/kg | – | 4.54 µg/mL
Cc1cc(-c2ccnc3[nH]cc(F)c23)cc(F)c1[C@@]1(O)[C@H](C)CN(C2CCS(=O)(=O)CC2)C[C@@H]1C | male CD-1 mouse | plasma | oral | 3 mg/kg | – | 0.75 µg/mL
OCc1nc2ccc(NCc3ccc(C(F)(F)F)cc3)cc2[nH]1 | male BALB/c mouse | plasma | oral | 10 mg/kg | – | 1.79 µg/mL
COC1=CC(c2ccc[nH]2)=N/C1=C\c1[nH]c(Cc2ccc(OC(F)(F)F)cc2)cc1Cc1ccc(OC(F)(F)F)cc1 | male CD-1 mouse | plasma | oral | 40 mg/kg | single dose | 3.95 µg/mL
CC(C)(C)c1sc2ncnc(Oc3c(F)cccc3OC(F)(F)F)c2c1-c1ccc(Cl)cc1 | mouse | plasma | intravenous | 1 mg/kg | single dose | 2.56 µg/mL
O=C1CCC(N2Cc3cc(C4CCN(Cc5ccccc5)CC4)ccc3C2=O)C(=O)N1 (centres unmarked) | male CD-1 mouse | plasma | intravenous | 1 mg/kg | – | 0.204 µg/mL
Cc1cc(-c2ccnc3[nH]cc(F)c23)cc(F)c1[C@@]1(O)[C@H](C)CN(C(=O)CN)C[C@@H]1C | male CD-1 mouse | plasma | intravenous | 1 mg/kg | – | 1.98 µg/mL
Cc1ccc(OCC(=O)N[C@@H](Cc2c[nH]c3ccccc23)C(=O)OC(C)C)cc1 | male Sprague-Dawley mouse | plasma | oral | 20 mg/kg | – | 2.56 µg/mL
NCc1ccc(-c2nn(Cc3ccncc3)c3ccccc23)o1 | male CD-1 mouse | plasma | intraperitoneal | 30 mg/kg | – | 1.15 µg/mL
Cc1ncsc1-c1ccc([C@H](C)NC(=O)[C@@H]2C[C@@H](O)CN2C(=O)[C@@H](NC(=O)CCCCCCCCCCC(=O)NCCCn2cc(-c3ccc4c(c3)CCN4C(=O)Cc3cccc(OC(F)(F)F)c3)c3c(N)ncnc32)C(C)(C)C)cc1 | mouse | plasma | intravenous | 1 mg/kg | – | 2.33 µg/mL
CCOC(=O)c1c(NC(=O)CNC(C)C)sc2c1CCCCC2 | male mouse | plasma | intraperitoneal | 100 mg/kg | single dose | 6.34 µg/mL
Cc1ncsc1-c1ccc([C@H](CC(=O)N2CC3(C2)CN(c2ccc(C#Cc4ccc(C(=O)N5CCC(n6cc(-c7ccc8c(c7)CCN8C(=O)Cc7cccc(OC(F)(F)F)c7)c7c(N)ncnc76)CC5)cc4)cn2)C3)NC(=O)[C@@H]2C[C@@H](O)CN2C(=O)[C@@H](NC(=O)C2(F)CC2)C(C)(C)C)cc1 | male C57BL/6 mouse | plasma | intravenous | 1 mg/kg | – | 19 µg/mL
COc1cc(C2C3=C(COC3=O)N(CCO)c3cc4c(cc32)CCC4)cc(OC)c1OC (centres unmarked) | female C57BL/6 mouse | plasma | intraperitoneal | 50 mg/kg | – | 1.04 µg/mL
